Results published in ChEMBL document CHEMBL3525900, “Pharmacokinetics, distribution, and metabolism of [14C]sunitinib in rats, monkeys, and humans” (Drug Metab Dispos, 2012).

Legend:
[1] = Drug concentration in female Lister Hooded pigmented rat preputial gland assessed as radioactivity per gram of tissue at 20 mg/kg administered as single dose via gastric gavage measured after 24 hrs by autoradiographic analysis; type: ADME, organism-based; set-up: dose 20 mg/kg, dosed compound name [14C]Sunitinib; details: in vivo, po
Summary of the method: (§1)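 Lister Hooded (pigmented) rats, ca 7-8 weeks old, acclimated 7 days, given [14C]sunitinib L-malate by gastric gavage at 20 mg/kg (15 mg freebase/kg, 100 µCi/kg). One male and one female killed by CO2 at 24, 72, 168 and 336 h. Carcasses frozen in solid CO2/hexane and embedded in frozen cellulose. 30 µm sagittal cryosections were freeze-dried. Tissue radioactivity measured by quantitative whole-body autoradiography against calibration standards, with background subtracted.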

Spleen = assay: Drug concentration in male albino rat spleen assessed as radioactivity per gram of tissue at 20 mg/kg administered as single dose via gastric gavage measured after 72 hrs by autoradiographic analysis; type: ADME, organism-based; set-up: dose 20 mg/kg, dosed compound name [14C]Sunitinib; details: in vivo, po
[2] = Drug recovery in feces of female cynomolgus monkey at 6 mg/kg, po administered as single dose during 0 to 336 hrs by liquid scintillation counting; type: ADME, organism-based, Macaca fascicularis; set-up: dose 6 mg/kg, dosed compound name [14C]Sunitinib, route oral; details: in vivo
Large intestine [3] = assay: Drug concentration in male albino rat large intestine assessed as radioactivity per gram of tissue at 20 mg/kg administered as single dose via gastric gavage measured after 3 hrs by autoradiographic analysis; type: ADME, organism-based; set-up: dose 20 mg/kg, dosed compound name [14C]Sunitinib; details: in vivo, po
Thymus [4] = assay: Drug concentration in female albino rat thymus assessed as radioactivity per gram of tissue at 20 mg/kg administered as single dose via gastric gavage measured after 3 hrs by autoradiographic analysis; type: ADME, organism-based; set-up: dose 20 mg/kg, dosed compound name [14C]Sunitinib; details: in vivo, po
Liver [5] = assay: Drug concentration in male Lister Hooded pigmented rat liver assessed as radioactivity per gram of tissue at 20 mg/kg administered as single dose via gastric gavage measured after 168 hrs by autoradiographic analysis; type: ADME, organism-based; set-up: dose 20 mg/kg, dosed compound name [14C]Sunitinib; details: in vivo, po
Cynomolgus monkey [6] = assay: Terminal half life as total radioactivity in male cynomolgus monkey plasma at 6 mg/kg, po administered as single dose by LC/MS/MS analysis; type: ADME, organism-based, Macaca fascicularis; set-up: dose 6 mg/kg, dosed compound name [14C]Sunitinib, route oral; details: in vivo
Ovary [7] = assay: Drug concentration in female albino rat ovary assessed as radioactivity per gram of tissue at 20 mg/kg administered as single dose via gastric gavage measured after 72 hrs by autoradiographic analysis; type: ADME, organism-based, Female gonad; set-up: dose 20 mg/kg, dosed compound name [14C]Sunitinib; details: in vivo, po
Summary of the method: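 Sprague Dawley albino rats, ca 7-8 weeks old, dosed once by gastric gavage with [14C]sunitinib L-malate (15 mg freebase/kg, 100 µCi/kg). One male and one female killed by CO2 at 3, 6, 24, 72 and 168 h. Carcasses frozen in solid CO2/hexane, embedded and cut into 30 µm sagittal sections, then freeze-dried. Radioactivity quantified by whole-body autoradiography against standards by regression, background subtracted.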

Adrenal = assay: Drug concentration in male Lister Hooded pigmented rat adrenal assessed as radioactivity per gram of tissue at 20 mg/kg administered as single dose via gastric gavage measured after 336 hrs by autoradiographic analysis; type: ADME, organism-based; set-up: dose 20 mg/kg, dosed compound name [14C]Sunitinib; details: in vivo, po
[8] = Drug concentration in female albino rat uterus assessed as radioactivity per gram of tissue at 20 mg/kg administered as single dose via gastric gavage measured after 72 hrs by autoradiographic analysis; type: ADME, organism-based; set-up: dose 20 mg/kg, dosed compound name [14C]Sunitinib; details: in vivo, po
Brain = assay: Drug concentration in male albino rat brain assessed as radioactivity per gram of tissue at 20 mg/kg administered as single dose via gastric gavage measured after 6 hrs by autoradiographic analysis; type: ADME, organism-based; set-up: dose 20 mg/kg, dosed compound name [14C]Sunitinib; details: in vivo, po
[9] = Drug concentration in female Lister Hooded pigmented rat pituitary gland assessed as radioactivity per gram of tissue at 20 mg/kg administered as single dose via gastric gavage measured after 24 hrs by autoradiographic analysis; type: ADME, organism-based; set-up: dose 20 mg/kg, dosed compound name [14C]Sunitinib; details: in vivo, po; summary of the method: as §1
Stomach = assay: Drug concentration in female albino rat stomach assessed as radioactivity per gram of tissue at 20 mg/kg administered as single dose via gastric gavage measured after 72 hrs by autoradiographic analysis; type: ADME, organism-based; set-up: dose 20 mg/kg, dosed compound name [14C]Sunitinib; details: in vivo, po
Cynomolgus monkey [10] = assay: Terminal half life as total radioactivity in female cynomolgus monkey plasma at 6 mg/kg, po administered as single dose by LC/MS/MS analysis; type: ADME, organism-based, Macaca fascicularis; set-up: dose 6 mg/kg, dosed compound name [14C]Sunitinib, route oral; details: in vivo
[11] = Drug recovery in urine of male cynomolgus monkey at 6 mg/kg, po administered as single dose during 0 to 336 hrs by liquid scintillation counting; type: ADME, organism-based, Macaca fascicularis; set-up: dose 6 mg/kg, dosed compound name [14C]Sunitinib, route oral; details: in vivo
Liver [12] = assay: Drug concentration in male Lister Hooded pigmented rat liver assessed as radioactivity per gram of tissue at 20 mg/kg administered as single dose via gastric gavage measured after 24 hrs by autoradiographic analysis; type: ADME, organism-based; set-up: dose 20 mg/kg, dosed compound name [14C]Sunitinib; details: in vivo, po
[13] = Drug concentration in female Lister Hooded pigmented rat uveal tract assessed as radioactivity per gram of tissue at 20 mg/kg administered as single dose via gastric gavage measured after 336 hrs by autoradiographic analysis; type: ADME, organism-based; set-up: dose 20 mg/kg, dosed compound name [14C]Sunitinib; details: in vivo, po; summary of the method: as §1
Thymus [14] = assay: Drug concentration in male Lister Hooded pigmented rat thymus assessed as radioactivity per gram of tissue at 20 mg/kg administered as single dose via gastric gavage measured after 168 hrs by autoradiographic analysis; type: ADME, organism-based; set-up: dose 20 mg/kg, dosed compound name [14C]Sunitinib; details: in vivo, po
Small intestine = assay: Drug concentration in female Lister Hooded pigmented rat small intestine assessed as radioactivity per gram of tissue at 20 mg/kg administered as single dose via gastric gavage measured after 24 hrs by autoradiographic analysis; type: ADME, organism-based; set-up: dose 20 mg/kg, dosed compound name [14C]Sunitinib; details: in vivo, po; summary of the method: as §1
[15] = Drug concentration in male albino rat bladder assessed as radioactivity per gram of tissue at 20 mg/kg administered as single dose via gastric gavage measured after 6 hrs by autoradiographic analysis; type: ADME, organism-based, Urinary bladder; set-up: dose 20 mg/kg, dosed compound name [14C]Sunitinib; details: in vivo, po
Spinal cord = assay: Drug concentration in male albino rat spinal cord assessed as radioactivity per gram of tissue at 20 mg/kg administered as single dose via gastric gavage measured after 3 hrs by autoradiographic analysis; type: ADME, organism-based; set-up: dose 20 mg/kg, dosed compound name [14C]Sunitinib; details: in vivo, po
Pancreas = assay: Drug concentration in male albino rat pancreas assessed as radioactivity per gram of tissue at 20 mg/kg administered as single dose via gastric gavage measured after 3 hrs by autoradiographic analysis; type: ADME, organism-based; set-up: dose 20 mg/kg, dosed compound name [14C]Sunitinib; details: in vivo, po
[16] = Drug concentration in male albino rat testis assessed as radioactivity per gram of tissue at 20 mg/kg administered as single dose via gastric gavage measured after 3 hrs by autoradiographic analysis; type: ADME, organism-based; set-up: dose 20 mg/kg, dosed compound name [14C]Sunitinib; details: in vivo, po
Homo sapiens = assay: Cmax as total radioactivity in human plasma at 50 mg, po administered as single dose measured up to 24 hrs by LC/MS/MS analysis; type: ADME, organism-based; set-up: dose 50 mg, dosed compound name [14C]Sunitinib, route oral; details: in vivo
Summary of the method: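 Open-label phase I study in 8 subjects given one 50 mg oral dose of [14C]sunitinib (100 µCi). Plasma total radioactivity was counted by scintillation on triplicate 0.25 mL aliquots. Sunitinib was quantified by LC-MS-MS. Noncompartmental analysis: Cmax read directly, terminal t½ = ln(2)/slope of the log-concentration regression, AUC by linear trapezoidal rule to the last detectable concentration.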

Large intestine [17] = assay: Drug concentration in male albino rat large intestine assessed as radioactivity per gram of tissue at 20 mg/kg administered as single dose via gastric gavage measured after 72 hrs by autoradiographic analysis; type: ADME, organism-based; set-up: dose 20 mg/kg, dosed compound name [14C]Sunitinib; details: in vivo, po
Lung = assay: Drug concentration in male albino rat lung assessed as radioactivity per gram of tissue at 20 mg/kg administered as single dose via gastric gavage measured after 6 hrs by autoradiographic analysis; type: ADME, organism-based; set-up: dose 20 mg/kg, dosed compound name [14C]Sunitinib; details: in vivo, po
Thymus [18] = assay: Drug concentration in male albino rat thymus assessed as radioactivity per gram of tissue at 20 mg/kg administered as single dose via gastric gavage measured after 3 hrs by autoradiographic analysis; type: ADME, organism-based; set-up: dose 20 mg/kg, dosed compound name [14C]Sunitinib; details: in vivo, po
Ovary [19] = assay: Drug concentration in female albino rat ovary assessed as radioactivity per gram of tissue at 20 mg/kg administered as single dose via gastric gavage measured after 3 hrs by autoradiographic analysis; type: ADME, organism-based, Female gonad; set-up: dose 20 mg/kg, dosed compound name [14C]Sunitinib; details: in vivo, po
Summary of the method: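 Sprague Dawley (albino) and Lister Hooded (pigmented) rats, ca 7-8 weeks old, 179-310 g, acclimated 7 days. Single gavage dose of [14C]sunitinib L-malate (15 mg freebase/kg, 100 µCi/kg). One male and one female killed by CO2 per time point: albino at 3, 6, 24, 72, 168 h; pigmented at 24, 72, 168, 336 h. Carcasses frozen in solid CO2/hexane, 30 µm sagittal sections freeze-dried. Tissue radioactivity read by quantitative whole-body autoradiography against regression of standards, mean background subtracted.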

Radiolabel recovery [1]: 4.5 ugequiv
Radiolabel recovery (Spleen): 0.2 ugequiv
Radiolabel recovery [2]: 84.1%
Radiolabel recovery (Large intestine [3]): 6.05 ugequiv
Radiolabel recovery (Thymus [4]): 9.36 ugequiv
Radiolabel recovery (Liver [5]): 0.06 ugequiv
beta t1/2 (Cynomolgus monkey [6]): 222 h
Radiolabel recovery (Ovary [7]): 0.09 ugequiv
Radiolabel recovery (Adrenal): 0.16 ugequiv
Radiolabel recovery [8]: 0.12 ugequiv
Radiolabel recovery (Brain): 0.34 ugequiv
Radiolabel recovery [9]: 2.87 ugequiv
Radiolabel recovery (Stomach): 0.15 ugequiv
beta t1/2 (Cynomolgus monkey [10]): 121 h
Radiolabel recovery [11]: 4.8%
Radiolabel recovery (Liver [12]): 2.09 ugequiv
Radiolabel recovery [13]: 323.3 ugequiv
Radiolabel recovery (Thymus [14]): 0.06 ugequiv
Radiolabel recovery (Small intestine): 1.16 ugequiv
Radiolabel recovery [15]: 2.56 ugequiv
Radiolabel recovery (Spinal cord): 0.19 ugequiv
Radiolabel recovery (Pancreas): 11.1 ugequiv
Radiolabel recovery [16]: 0.79 ugequiv
Cmax (Homo sapiens): 67.4 ngequiv/ml
Radiolabel recovery (Large intestine [17]): 0.08 ugequiv
Radiolabel recovery (Lung): 17.87 ugequiv
Radiolabel recovery (Thymus [18]): 6.89 ugequiv
Radiolabel recovery (Ovary [19]): 10.92 ugequiv
Structure (SMILES): CCN(CC)CCNC(=O)c1c(C)[nH]c(/[14CH]=C2\C(=O)Nc3ccc(F)cc32)c1C.O=C(O)C[C@H](O)C(=O)O
